High-throughput results from PubChem BioAssay.
Compounds with a hit are over-represented: about 6.4% of the library has one in this group of screens.
EphB4 ephrin blk – EphB4-ephrin-B2 interaction antagonism | EphB4 LBD / TNYL-RAW-Alexa532 peptide, fluorescence polarization | inhibition, % at 7 µM | hit rate 0.15% among 97,000;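 active means inhibition above the screen-wide mean inhibition plus 3 SD, cut at about 15% in these data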
HIV Rev-RRE inh – inhibitors of HIV-1 Rev-RRE RNA interaction; P05866; Rev peptide-RRE RNA binding, FRET; inhibition, % at 8 µM; hit rate 0.79% among 97,000; AID 704;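 active means inhibition above the screen-wide mean plus 3 SD, cut at about 35% in these data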
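Test system: Cy5-tagged RRE RNA duplex with fluorescein-tagged Rev peptide | Read-out: % inhibition of FRET ratio versus controls | Probe or stimulus: Labelled Rev peptide | Incubation: 5 min RNA-compound premix plus 15 min binding step, 25 °C | Technique: FRET fluorescence readout | Benchmarks: DMSO low control, neomycin B high control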
PostGolgi yeast – growth inhibition of a yeast mutant, post-Golgi transport screen; post-Golgi transport phenotypic cell assay; AID 739; inhibition, % at 10 µM; hit rate 0.9% among 98,000;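 further: yeast cells grown in 1536-well plates; yeast grown about 18 h at 30C before absorbance read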
PostGolgi ctrl – growth of the yeast control strain, post-Golgi counter-screen; efflux-deficient yeast background strain, growth absorbance A615, 16 h; inhibition, % at 10 µM; hit rate 5% among 98,000; AID 738
PLK1 kinase inh – inhibitors of human PLK1 kinase | P53350 | hit rate 0.53% among 97,000 | AID 619 | inhibition, % at 10 µM | recombinant PLK1 kinase, TR-FRET peptide phosphorylation;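 active means inhibition of 50% or more in the single-concentration screen; inactive means inhibition below 50%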
Target sequence (P53350 whole entry, looked up): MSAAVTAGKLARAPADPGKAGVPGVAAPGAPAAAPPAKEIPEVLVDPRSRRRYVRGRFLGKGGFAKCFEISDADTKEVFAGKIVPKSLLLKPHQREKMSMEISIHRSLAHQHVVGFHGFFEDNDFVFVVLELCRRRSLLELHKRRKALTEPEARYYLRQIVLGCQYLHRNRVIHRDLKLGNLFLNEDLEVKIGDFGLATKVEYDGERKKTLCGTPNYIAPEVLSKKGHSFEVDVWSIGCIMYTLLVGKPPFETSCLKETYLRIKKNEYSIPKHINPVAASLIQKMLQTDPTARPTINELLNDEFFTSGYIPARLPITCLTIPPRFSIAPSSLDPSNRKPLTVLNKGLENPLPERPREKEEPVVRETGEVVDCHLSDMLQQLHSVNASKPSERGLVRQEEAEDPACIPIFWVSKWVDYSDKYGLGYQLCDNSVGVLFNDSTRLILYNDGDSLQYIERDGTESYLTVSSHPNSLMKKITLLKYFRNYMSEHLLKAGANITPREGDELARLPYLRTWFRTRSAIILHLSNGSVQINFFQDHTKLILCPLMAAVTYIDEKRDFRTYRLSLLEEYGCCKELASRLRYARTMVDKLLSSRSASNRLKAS
PLK1 PBD inh – blocks phosphopeptide binding to human Plk1 polo box domain; Plk1 PBD phosphopeptide binding, fluorescence polarization; inhibition, %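 (tested at about 20 µM)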; hit rate 0.13% among 97,000; in the data active means inhibition above about 34%, passing the limit was not always enough
Of the large screens only hits and unclear results are named; the others gave an inactive call. Unless noted, no stated cut-off is given here; in the data, active means inhibition above about 30%; inactive means the rest.

Cc1cc(-c2ccccc2)nc(N(C)NC(=O)c2c(F)cccc2F)c1S(C)(=O)=O	PostGolgi ctrl 30.3
CCOc1ccc(S(=O)(=O)NCCCN2CCOCC2)cc1	none
Cc1ccc(Nc2cnn(C34CC5CC(CC(CC(=O)O)(C5)C3)C4)c(=O)c2Cl)cc1	EphB4 ephrin blk 52
CCOC(=O)C1CCN(Cc2cnc(Oc3ccc(N)cc3)s2)CC1	none
COc1ccc2cc(C3(C)NC(=O)NC3=O)ccc2c1 (centres undefined)	HIV Rev-RRE inh 37
CCOC(=O)N1CCC2(CC1)C(C#N)=C(N)Oc1c2sc2nc(C)cc(C)c12	PostGolgi ctrl 55.1
CCCC(=O)NC(C)c1nc2ccccc2n1C(C)C (centres undefined)	none (no result: EphB4 ephrin blk, HIV Rev-RRE inh, PLK1 kinase inh, PLK1 PBD inh)
NC(=O)Cn1c2[n+](c3ccccc31)CC(O)CS2 (centres undefined)	none
Cc1cc(C)nc(N2CCCC(C(=O)NCc3ccccc3)C2)n1 (centres undefined)	EphB4 ephrin blk 29 (no result: PostGolgi yeast, PostGolgi ctrl)
COc1ccc(OC)c(Nc2nc(-c3sc(C)nc3C)cs2)c1	PostGolgi ctrl 48
CC(=O)C1=C(O)C(=O)N(c2nccs2)C1c1ccccc1 (centres undefined)	none
O=C(Nc1nnc(-c2ccc3c(c2)CCCC3)o1)c1ccccc1Cl	PostGolgi yeast 88.5
CC(=O)Nc1ccc(OCC(O)Cn2c3ccccc3c3ccccc32)c(C)c1 (centres undefined)	PostGolgi ctrl 46.1
Cc1ccc(S(=O)(=O)N(CC(O)CN2C(=O)NC(C)(C)C2=O)c2ccccc2)cc1 (centres undefined)	none
O=C(COc1ncnc2ccccc12)N1CCN(S(=O)(=O)c2ccc(Cl)cc2)CC1	none (no result: EphB4 ephrin blk, HIV Rev-RRE inh, PLK1 kinase inh, PLK1 PBD inh)
CCc1ccc(S(=O)(=O)NCCc2csc(-c3cccnc3)n2)s1	none
O=C(NCc1cccnc1)C1c2ccccc2C(=O)N1C1CCCCCCC1 (centres undefined)	PostGolgi ctrl 33.6
CC1CCCN(Cc2cnc(Cl)s2)C1 (centres undefined)	PostGolgi ctrl 41
CCN(CC)CCNc1c2c(c(C#N)c3nc4ccccc4n13)CCCC2	PostGolgi ctrl 46
Cc1cc(C)nc(SCc2nnc(SCC(=O)Nc3cc(C(F)(F)F)ccc3Cl)o2)n1	none
Nc1c(C(=O)NC2CC2)c2nc3ccccc3nc2n1-c1ccc2c(c1)OCO2	none
CCc1[nH]c(=O)c(C#N)c2c1CCCC2	PostGolgi ctrl 32
O=C(NCc1ccc2c(c1)OCO2)c1ccc(COc2cccc(Cl)c2)o1	PostGolgi ctrl 60.2
Cc1ccc2[nH]c(=O)c(CN(Cc3ccccc3Cl)C(=O)N3CCOCC3)cc2c1	none
CCOC(=O)CSc1nc2sc(C)c(C)c2c(=O)[nH]1	none
Cc1ccccc1N(CC(=O)NCCSC1CCCCC1)S(=O)(=O)c1ccccc1	PostGolgi ctrl 49.4
CC(C)CC(NC(=O)C1CCC(C)CC1)C(=O)Nc1ccc2c(c1)OCCO2 (centres undefined)	none
COc1ccccc1-c1cc(-c2cc(Cl)ccc2O)n[nH]1	none
CCOC(=O)n1c(=O)n(Cc2ccc(Cl)c(Cl)c2)c2ccccc21	PostGolgi ctrl 65.7
CC(O)(CS(=O)(=O)Cc1ccc(Cl)cc1)C(=O)Nc1cccc(C(F)(F)F)c1 (centres undefined)	none
Cc1ccc(C(=C2C3C=CC2C2C(=O)NC(=O)C32)c2ccc(C)cc2)cc1 (centres undefined)	PostGolgi ctrl 55
CCOc1cc(S(=O)(=O)N2CCN(c3ccc(F)cc3)CC2)c(OCC)cc1-n1cnnn1	PostGolgi ctrl 82.5
Cc1nccn1CC(O)Cn1c2ccccc2c2ccccc21 (centres undefined)	none (no result: PostGolgi yeast, PostGolgi ctrl)
CCOC(=O)c1cc(C(=O)OCC)c2cccc(C)n2c1=O	none
COc1ccccc1-c1nnc2sc(COc3ccc(Cl)cc3Cl)nn12	PostGolgi ctrl 40.9
O=C(Nc1nnc(C2CC2)s1)c1cc(S(=O)(=O)N2CCN(c3ccccc3)CC2)ccc1Cl	PostGolgi ctrl 33.2
O=S(=O)(Nc1cccc(-c2cn3ccsc3n2)c1)c1ccc(F)cc1	PostGolgi ctrl 40.3
Nc1nnc(SCc2ccc(F)cc2)n1-c1ccccc1	none (no result: PostGolgi yeast, PostGolgi ctrl)
O=C(C(Cl)Cl)N1c2ccccc2OCC1c1ccccc1 (centres undefined)	none
COc1ccc(-c2cc(-c3ccccc3O)[nH]n2)cc1	none
CCc1ccc(S(=O)(=O)NCCc2csc(-c3ccccc3)n2)s1	PostGolgi ctrl 42
CC(CC(=O)NC1CCCC1)c1ccccc1 (centres undefined)	none
